Source: ChEMBL document CHEMBL1128174, “Enhanced D1 affinity in a series of piperazine ring substituted 1-piperazino-3-arylindans with potential atypical antipsychotic activity” (J Med Chem, 1995)
“And” between values parts separate entries of the source, which are not always exact repeats. Equal entries are not always repeated.

Legend:
[1] = target: D(2) dopamine receptor (Rattus norvegicus, UniProt P61169); assay: Binding affinity against dopamine receptor D2
[2] = target: D(1A) dopamine receptor (Rattus norvegicus, UniProt P18901); assay: Binding affinity for dopamine receptor D1, activity is expressed as IC50 values.
Sequence of D(1A) dopamine receptor (P18901 whole entry): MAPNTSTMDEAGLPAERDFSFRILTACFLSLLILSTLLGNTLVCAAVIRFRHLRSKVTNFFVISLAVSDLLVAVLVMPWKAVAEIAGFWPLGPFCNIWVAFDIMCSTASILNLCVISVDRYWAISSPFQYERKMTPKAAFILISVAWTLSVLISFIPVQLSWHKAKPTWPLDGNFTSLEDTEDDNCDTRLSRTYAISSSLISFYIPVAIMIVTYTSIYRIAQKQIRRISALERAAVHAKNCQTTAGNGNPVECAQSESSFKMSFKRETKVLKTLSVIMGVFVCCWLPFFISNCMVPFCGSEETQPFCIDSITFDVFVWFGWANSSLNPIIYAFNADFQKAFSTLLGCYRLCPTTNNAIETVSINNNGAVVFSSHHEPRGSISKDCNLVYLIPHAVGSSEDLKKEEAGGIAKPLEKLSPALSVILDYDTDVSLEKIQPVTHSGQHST

[3] = organism: Rattus norvegicus; assay: Cataleptogenic effect in rats; assay type: functional
How it was run: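 Rats scored on a vertical wire grid hourly 1–6 h after dosing; catalepsy counted when immobility lasted at least 15 s.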

[4] = organism: Mus musculus; assay: Antagonism of methyl phenidate-induced gnawing behavior in mice; assay type: functional
How it was run: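 Test compound given ip (or sc) 2 h before methyl phenidate (60 mg/kg); mice housed in pairs on corrugated cardboard in gnawing cages, 5–9 pairs per dose.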

[5] = target: 5-hydroxytryptamine receptor 2A (Rattus norvegicus, UniProt P14842); assay: Binding affinity for 5-hydroxytryptamine 2A receptor, activity is expressed as IC50 values.
Sequence of 5-hydroxytryptamine receptor 2A (P14842 whole entry): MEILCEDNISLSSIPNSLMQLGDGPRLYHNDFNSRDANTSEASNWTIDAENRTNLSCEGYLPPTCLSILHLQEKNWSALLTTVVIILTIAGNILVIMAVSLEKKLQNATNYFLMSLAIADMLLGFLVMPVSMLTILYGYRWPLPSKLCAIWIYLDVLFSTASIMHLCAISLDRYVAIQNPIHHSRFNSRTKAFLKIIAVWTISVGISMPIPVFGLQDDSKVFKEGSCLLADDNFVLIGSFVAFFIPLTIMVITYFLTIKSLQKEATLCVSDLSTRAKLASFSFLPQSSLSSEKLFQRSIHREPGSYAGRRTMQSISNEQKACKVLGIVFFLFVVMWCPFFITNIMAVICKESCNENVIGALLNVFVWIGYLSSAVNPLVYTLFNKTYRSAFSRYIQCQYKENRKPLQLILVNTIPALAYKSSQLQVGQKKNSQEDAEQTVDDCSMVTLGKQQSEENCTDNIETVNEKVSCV

[6] = organism: Rattus norvegicus; assay: In vitro inhibition of [3H]5-HT uptake in rat brain (minus pons, medulla oblongata and cerebellum) homogenates.; assay type: functional
[7] = organism: Rattus norvegicus; assay: In vitro inhibition of [3H]NE uptake in rat occipital lobe (plus temporal cortex) homogenates.; assay type: functional
[8] = organism: Rattus norvegicus; assay: In vitro inhibition of [3H]dopamine uptake in rat corpus striatum homogenates.; assay type: functional
[9] = Rattus norvegicus, read-out: ED50
[10] = Rattus norvegicus, Corpus striatum

Sequence of D(2) dopamine receptor (P61169 whole entry): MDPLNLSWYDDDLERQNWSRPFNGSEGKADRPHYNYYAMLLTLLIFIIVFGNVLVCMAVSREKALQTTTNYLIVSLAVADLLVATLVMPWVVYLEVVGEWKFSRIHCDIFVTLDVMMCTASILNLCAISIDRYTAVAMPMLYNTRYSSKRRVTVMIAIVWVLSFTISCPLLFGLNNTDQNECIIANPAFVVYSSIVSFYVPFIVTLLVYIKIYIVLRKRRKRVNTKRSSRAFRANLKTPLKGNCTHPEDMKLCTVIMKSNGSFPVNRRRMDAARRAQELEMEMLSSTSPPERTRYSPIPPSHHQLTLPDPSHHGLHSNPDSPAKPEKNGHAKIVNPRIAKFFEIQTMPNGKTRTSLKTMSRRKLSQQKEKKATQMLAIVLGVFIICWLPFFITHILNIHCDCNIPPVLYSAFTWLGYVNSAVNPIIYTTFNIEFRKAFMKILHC

Row | Compound | IC50 [1] | IC50 [2] | ED50 [3, 9] | ED50 ([4]; Mus musculus, read-out: ED50) | also measured
1 | OCCN1CCN(C2CC(c3ccc(F)cc3)c3ccc(C(F)(F)F)cc32)CC1 (stereo unspecified) | 10 nM | 23 nM | – | – | –
2 | CC(C)c1ccc2c(c1)C(N1CCN(CCO)CC1)CC2c1ccc(F)cc1 (stereo unspecified) | 14 nM | 66 nM | – | – | –
3 | OCCN1CCN(C2CC(c3ccccc3)c3ccccc32)CC1 (stereo unspecified) | 2800 nM | 730 nM | – | – | –
4 | CN1CCN(C2CC(c3ccc(F)cc3)c3cccc(Cl)c32)CC1(C)C (stereo unspecified) | – | – | > 41 µmol/kg | > 41 µmol/kg | –
5 | CC1(C)CN(C2CC(c3ccc(F)cc3)c3ccc(Cl)cc32)CCN1CCO (stereo unspecified) | – | – | 3.7 µmol/kg | 0.34 µmol/kg | –
6 | CN1CCN(C2CC(c3ccccc3F)c3ccc(Cl)cc32)CC1(C)C (stereo unspecified) | – | – | > 33 µmol/kg | 34 µmol/kg | –
7 | Cc1ccc2c(c1)C(N1CCN(C)CC1)CC2c1ccc(F)cc1 (stereo unspecified) | 13 nM | 38 nM | – | – | –
8 | CN1CCN(C2CC(c3ccccc3)c3ccc(Cl)cc32)CC1 (stereo unspecified) | 61 nM | 16 nM | – | – | –
9 | OCCN1CCN(C2CC(c3ccc(F)cc3)c3ccc(F)cc32)CC1 (stereo unspecified) | 82 nM | 16 nM | – | – | –
10 | CC1(C)CN(C2CC(c3ccc(F)cc3)c3ccc(C(F)(F)F)cc32)CCN1 (stereo unspecified) | – | – | > 51 µmol/kg | 2.7 µmol/kg | IC50 [5]: 7.5 nM
11 | CN1CCN(C2CC(c3ccc(F)cc3)c3ccc(Br)cc32)CC1(C)C (stereo unspecified) | – | – | 9.4 µmol/kg | 1.5 µmol/kg | –
12 | COc1ccc2c(c1)C(N1CCN(CCO)CC1)CC2c1ccc(F)cc1 (stereo unspecified) | 86 nM | 210 nM | – | – | –
13 | CN1CCN(C2CC(c3cccc(F)c3)c3ccc(Cl)cc32)CC1(C)C (stereo unspecified) | – | – | > 33 µmol/kg | > 33 µmol/kg | –
14 | CC1(C)CN(C2CC(c3ccc(F)cc3)c3ccc(Cl)cc32)CCN1CCCO (stereo unspecified) | 21 nM | 1.1 nM | < 17 µmol/kg | – | –
15 | CN1CCN(C2CC(c3ccc(F)cc3)c3ccc(C(F)(F)F)cc32)CC1 (stereo unspecified) | 8.1 nM | 17 nM | – | – | –
16 | CCC1(CC)CN(C2CC(c3ccc(F)cc3)c3ccc(Cl)cc32)CCN1C (stereo unspecified) | – | – | > 20 µmol/kg | > 81 µmol/kg | –
17 | Cc1ccc2c(c1)C(N1CCN(CCO)CC1)CC2c1ccc(F)cc1 (stereo unspecified) | 23 nM | 51 nM | – | – | –
18 | CC1CN(C2CC(c3ccc(F)cc3)c3ccc(Cl)cc32)CC(C)N1C (stereo unspecified) | 120 nM | 13 nM | > 36 µmol/kg | 53 µmol/kg | –
19 | CN1CCN(C2CC(c3ccc(F)cc3)c3c(Cl)cccc32)CC1(C)C (stereo unspecified) | – | – | – | > 36 µmol/kg | –
20 | CN1CCN(C2CC(c3ccc(Cl)cc3)c3ccc(Cl)cc32)CC1(C)C (stereo unspecified) | 63 nM | 34 nM | – | > 69 µmol/kg | IC50 [5]: 32 nM
21 | CS(=O)(=O)c1ccc2c(c1)C(N1CCN(CCO)CC1)CC2c1ccc(F)cc1 (stereo unspecified) | 42 nM | 690 nM | – | – | –
22 | Cc1ccc2c(c1)C(N1CCNC(C)(C)C1)CC2c1ccc(F)cc1 (stereo unspecified) | – | – | > 29 µmol/kg | 33 µmol/kg | –
23 | Cc1ccc2c(c1)C(N1CCN(C)C(C)(C)C1)CC2c1ccc(F)cc1 (stereo unspecified) | – | – | 33 µmol/kg | 1.4 µmol/kg | –
24 | CN1CCN(C2CC(c3ccc(F)cc3)c3ccc(F)cc32)CC1 (stereo unspecified) | – | – | – | – | IC50 [6]: 610 nM and 3900 nM
25 | Fc1ccc(C2CC(N3CCN4CCCCC4C3)c3cc(Cl)ccc32)cc1 (stereo unspecified) | – | – | 4.1 µmol/kg | 14 µmol/kg | –

Row | Compound | IC50 [1] | IC50 [2] | ED50 [3, 9] | ED50 ([4]; Mus musculus, read-out: ED50) | also measured
26 | CSc1ccc2c(c1)C(N1CCN(CCO)CC1)CC2c1ccc(F)cc1 (stereo unspecified) | 13 nM | 39 nM | – | – | –
27 | CC1CN(C2CC(c3ccc(F)cc3)c3ccc(Cl)cc32)C(C)CN1C (stereo unspecified) | 41 nM | 19 nM | > 33 µmol/kg | > 66 µmol/kg | –
28 | CN1CCN(C2CC(c3ccc(F)cc3)c3ccc(C(F)(F)F)cc32)CC1(C)C (stereo unspecified) | – | – | 5.2 µmol/kg | 0.99 µmol/kg | –
29 | CN1CCN(C2CC(c3ccc(F)cc3)c3ccc(Cl)cc32)CC12CCC2 (stereo unspecified) | – | – | 69 µmol/kg | 1 µmol/kg | –
30 | CC1CN(C2CC(c3ccc(F)cc3)c3ccc(Cl)cc32)CCN1C (stereo unspecified) | – | – | 9.3 µmol/kg | 0.27 µmol/kg | –
31 | CN1CCN(C2CC(c3ccc(F)cc3)c3ccc(Cl)cc32)CC12CCCCC2 (stereo unspecified) | – | – | – | > 80 µmol/kg | –
32 | CN1CCN(C2CC(c3ccccc3)c3ccccc32)CC1(C)C (stereo unspecified) | – | – | > 36 µmol/kg | > 36 µmol/kg | –
33 | OCCN1CCN(C2CC(c3ccc(F)cc3)c3cccc(Cl)c32)CC1 (stereo unspecified) | – | 130 nM | – | – | –
34 | CC(C)N1CCN(C2CC(c3ccc(F)cc3)c3ccc(Cl)cc32)CC1(C)C (single isomer, unassigned; (+)) | – | 52 nM | – | – | IC50 [7]: 100 nM; IC50 [8]: 20 nM; IC50 [6]: 2600 nM
35 | CC1(C)CN(C2CC(c3ccc(F)cc3)c3ccc(Cl)cc32)CCN1 (single isomer, unassigned; (+)) | 12000 nM | 1100 nM | – | – | IC50 [5]: 3600 nM; IC50 [7]: 290 nM; IC50 [8]: 29 nM; IC50 [6]: > 100 nM
36 | CN1CCN(C2CC(c3ccc(F)cc3)c3ccccc32)CC1(C)C (single isomer, unassigned; (+)) | 4900 nM | 250 nM | – | – | IC50 [5]: 650 nM; IC50 [7]: 76 nM; IC50 [8]: 25 nM; IC50 ([6]; Rattus norvegicus): 5200 nM
37 | OCCN1CCN(C2CC(c3ccc(F)cc3)c3ccc(Cl)cc32)CC12CCCC2 (single isomer, unassigned; (+)) | – | 51 nM | – | – | IC50 ([7]; Rattus norvegicus): 440 nM; IC50 [8, 10]: 120 nM; IC50 ([6]; Rattus norvegicus): 2400 nM
38 | CN1CCN(C2CC(c3ccc(F)cc3)c3ccc(Cl)cc32)CC12CCCC2 (single isomer, unassigned; (+)) | – | 6.6 nM | – | – | IC50 ([7]; Rattus norvegicus): 690 nM; IC50 [8, 10]: 150 nM; IC50 ([6]; Rattus norvegicus): 1800 nM
39 | CC(C)N1CCN(C2CC(c3ccc(F)cc3)c3ccc(Cl)cc32)CC1(C)C (single isomer, unassigned; (-)) | – | 0.66 nM | – | – | IC50 [7]: 5600 nM; IC50 [8]: 1300 nM; IC50 ([6]; Rattus norvegicus): 3500 nM; ED50 [3]: 7.1 µM/kg; ED50 [4]: 0.76 µM/kg
40 | CN1CCN(C2CC(c3ccc(F)cc3)c3ccc(Cl)cc32)CC1(C)C (stereo in doubt; 28) | – | 1.3 nM | – | – | IC50 [5]: 2.1 nM; ED50 [3]: 25 µM/kg; ED50 [4]: 0.65 µM/kg
41 | CC(C)N1CCN(C2CC(c3ccc(F)cc3)c3ccc(Cl)cc32)CC1(C)C (stereo in doubt; 29) | – | 0.82 nM | 6.9 µmol/kg | – | ED50 [4]: 1.6 µM/kg
42 | CN1CCN(C2CC(c3ccc(F)cc3)c3ccc(Cl)cc32)CC12CCCC2 (stereo in doubt; 34) | – | 0.85 nM | 42 µmol/kg | 1.7 µmol/kg | –
43 | OCCN1CCN(C2CC(c3ccc(F)cc3)c3ccc(Cl)cc32)CC12CCCC2 (stereo in doubt; 35) | 13 nM | 1.9 nM | – | – | ED50 [3]: 14 µM/kg; ED50 [4]: 1.6 µM/kg
44 | CN1CCN(C2CC(c3ccc(F)cc3)c3ccccc32)CC1(C)C (stereo in doubt; 39) | 29 nM | 3 nM | > 70 µmol/kg | 12 µmol/kg | IC50 [5]: 5.1 nM
45 | CC1(C)CN(C2CC(c3ccsc3)c3ccc(Cl)cc32)CCN1 (stereo in doubt; 54) | – | – | – | – | ED50 [3]: >35 µM/kg; ED50 [4]: 6.5 µM/kg
46 | CN1CCN(C2CC(c3ccc(F)cc3)c3ccc(Cl)cc32)CC1(C)C (stereo in doubt; (+)-28) | – | 620 nM | – | – | IC50 [7]: 68 nM; IC50 [8]: 16 nM; IC50 [6]: > 1000 nM
47 | CN1CCN(C2CC(c3ccc(F)cc3)c3ccc(Cl)cc32)CC1(C)C (stereo in doubt; (-)-28) | – | 0.68 nM | – | 0.48 µmol/kg | IC50 [5]: 1.1 nM; IC50 [7]: 6500 nM; IC50 [8]: 3200 nM; IC50 [6]: 7200 nM; ED50 [3]: 9.8 µM/kg
48 | CN1CCN(C2CC(c3ccc(F)cc3)c3ccc(Cl)cc32)CC12CCCC2 (stereo in doubt; (-)-34) | – | 0.96 nM | – | – | ED50 [3]: 31 µM/kg; ED50 [4]: 1.2 µM/kg
49 | OCCN1CCN(C2CC(c3ccc(F)cc3)c3ccc(Cl)cc32)CC12CCCC2 (stereo in doubt; (-)-35) | 5 nM | 1 nM | – | – | ED50 [3]: 2.7 µM/kg; ED50 [4]: 0.49 µM/kg
50 | CN1CCN(C2=Nc3cc(Cl)ccc3Nc3ccccc32)CC1 [CLOZAPINE] | – | – | > 120 µmol/kg | 98 µmol/kg | –
